Test results from ChEMBL document CHEMBL4152247, “Discovery of novel 2,4-diarylaminopyrimidine derivatives as potent and selective epidermal growth factor receptor (EGFR) inhibitors against L858R/T790M resistance mutation” (Eur J Med Chem, 2018).
Active and inactive are the calls of the source. The rule behind the calls is not given here.

Tests used:
[1] = biological target: T1, Epidermal growth factor receptor (Homo sapiens, UniProt P00533); experiment: Inhibition of recombinant human GST-tagged wild type EGFR expressed in baculovirus expression system using poly (Glu, Tyr) 4:1 as substrate after 1 hr by ELISA
T1 sequence (P00533 whole entry): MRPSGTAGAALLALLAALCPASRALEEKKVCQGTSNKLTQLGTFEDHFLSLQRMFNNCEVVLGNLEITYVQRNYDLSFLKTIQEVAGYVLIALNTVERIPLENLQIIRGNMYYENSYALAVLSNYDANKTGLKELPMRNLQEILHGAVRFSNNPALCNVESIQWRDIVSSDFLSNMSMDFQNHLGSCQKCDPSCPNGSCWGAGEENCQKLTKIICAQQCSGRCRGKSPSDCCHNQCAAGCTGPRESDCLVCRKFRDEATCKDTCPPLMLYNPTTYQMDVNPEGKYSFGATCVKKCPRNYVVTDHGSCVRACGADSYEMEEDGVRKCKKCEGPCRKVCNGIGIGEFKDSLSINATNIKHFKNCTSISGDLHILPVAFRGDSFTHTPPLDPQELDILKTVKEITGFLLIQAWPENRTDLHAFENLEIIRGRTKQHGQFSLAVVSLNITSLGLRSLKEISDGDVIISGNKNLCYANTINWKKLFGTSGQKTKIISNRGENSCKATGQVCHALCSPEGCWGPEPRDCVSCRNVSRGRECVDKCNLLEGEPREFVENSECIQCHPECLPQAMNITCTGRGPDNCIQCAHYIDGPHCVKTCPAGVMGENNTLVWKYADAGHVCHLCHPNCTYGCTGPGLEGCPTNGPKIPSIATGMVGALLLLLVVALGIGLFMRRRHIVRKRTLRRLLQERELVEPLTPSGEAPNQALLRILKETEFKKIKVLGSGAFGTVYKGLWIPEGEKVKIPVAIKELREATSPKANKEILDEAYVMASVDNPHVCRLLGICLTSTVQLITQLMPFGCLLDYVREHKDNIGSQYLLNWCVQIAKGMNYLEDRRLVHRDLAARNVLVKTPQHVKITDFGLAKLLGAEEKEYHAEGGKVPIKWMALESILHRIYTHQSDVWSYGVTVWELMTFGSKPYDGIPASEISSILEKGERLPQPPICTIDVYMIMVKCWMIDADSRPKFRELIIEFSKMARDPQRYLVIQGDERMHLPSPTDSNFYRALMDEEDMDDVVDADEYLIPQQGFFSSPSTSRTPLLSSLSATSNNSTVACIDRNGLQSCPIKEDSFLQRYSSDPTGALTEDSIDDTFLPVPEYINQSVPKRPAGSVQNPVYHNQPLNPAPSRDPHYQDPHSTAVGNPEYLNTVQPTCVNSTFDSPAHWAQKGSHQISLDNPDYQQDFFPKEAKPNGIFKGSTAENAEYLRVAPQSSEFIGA

[2] = biological target: Epidermal growth factor receptor (Homo sapiens, UniProt P00533, L858R/T790M); experiment: Inhibition of recombinant human GST-tagged EGFR T790M/L858R double mutant expressed in baculovirus expression system using poly (Glu, Tyr) 4:1 as substrate after 1 hr by ELISA
Chain of Epidermal growth factor receptor (Homo sapiens, UniProt P00533, L858R/T790M) (P00533 25-1210 T790M/L858R limits assumed): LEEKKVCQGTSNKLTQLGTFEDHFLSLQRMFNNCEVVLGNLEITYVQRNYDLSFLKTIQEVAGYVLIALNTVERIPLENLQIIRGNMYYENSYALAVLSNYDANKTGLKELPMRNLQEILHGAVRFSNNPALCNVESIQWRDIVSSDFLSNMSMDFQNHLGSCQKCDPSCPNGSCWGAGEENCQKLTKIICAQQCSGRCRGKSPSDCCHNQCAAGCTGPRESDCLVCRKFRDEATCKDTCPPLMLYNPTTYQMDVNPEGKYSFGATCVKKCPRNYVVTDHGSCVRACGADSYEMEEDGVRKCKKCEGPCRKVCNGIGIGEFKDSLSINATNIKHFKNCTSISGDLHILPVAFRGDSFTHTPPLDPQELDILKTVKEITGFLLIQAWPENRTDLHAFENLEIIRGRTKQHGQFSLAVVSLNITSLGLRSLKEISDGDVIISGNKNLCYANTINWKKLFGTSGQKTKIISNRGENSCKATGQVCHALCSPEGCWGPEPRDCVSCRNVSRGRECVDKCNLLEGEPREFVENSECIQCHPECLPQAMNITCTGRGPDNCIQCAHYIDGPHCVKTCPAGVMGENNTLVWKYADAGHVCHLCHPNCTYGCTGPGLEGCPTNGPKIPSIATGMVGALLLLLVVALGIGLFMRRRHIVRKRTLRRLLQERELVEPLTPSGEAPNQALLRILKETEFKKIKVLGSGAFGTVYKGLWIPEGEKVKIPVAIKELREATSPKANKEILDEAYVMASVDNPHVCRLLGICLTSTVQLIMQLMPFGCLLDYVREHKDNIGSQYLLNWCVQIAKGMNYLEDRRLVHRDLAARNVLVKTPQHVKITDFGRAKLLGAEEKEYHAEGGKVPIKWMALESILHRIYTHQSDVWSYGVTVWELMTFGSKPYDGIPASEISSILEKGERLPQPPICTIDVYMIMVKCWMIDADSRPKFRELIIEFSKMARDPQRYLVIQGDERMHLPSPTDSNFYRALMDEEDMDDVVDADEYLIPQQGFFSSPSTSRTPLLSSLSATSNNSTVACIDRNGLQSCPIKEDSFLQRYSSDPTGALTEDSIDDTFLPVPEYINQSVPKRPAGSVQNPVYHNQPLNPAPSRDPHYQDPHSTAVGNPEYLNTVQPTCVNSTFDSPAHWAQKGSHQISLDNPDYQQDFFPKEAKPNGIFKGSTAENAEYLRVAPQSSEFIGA

Homo sapiens [3] = species: Homo sapiens; experiment: Selectivity ratio of IC50 for recombinant human GST-tagged wild type EGFR to IC50 for recombinant human GST-tagged EGFR T790M/L858R double mutant
A-431 = experiment: Antiproliferative activity against wild type EGFR expressing human A431 cells after 72 hrs by SRB assay; format: cell-based; settings: A-431, 72 h
Method in brief: (§1)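 SRB assay: cells seeded at 5×10^3 per well for 24 h, then exposed to serial dilutions for 72 h. DMSO stocks were 10.0 mg/ml. Cells were fixed with 10% TCA at 4 °C for 1 h and stained 15 min with 4 mg/mL SRB in 1% acetic acid. Absorbance was read at 515 nm. Inhibition was taken as [1-(A515 treated/A515 control)]×100%. IC50 was obtained by the logit method, averaging at least three independent experiments.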

NCI-H1975 [4] = experiment: Antiproliferative activity against EGFR T790M/L858R double mutant expressing human NCI-H1975 cells after 72 hrs by SRB assay; format: functional, cell-based; settings: NCI-H1975, 72 h; method in brief: as §1
Homo sapiens [5] = species: Homo sapiens; experiment: Selectivity index, ratio of IC50 for wild type EGFR expressing human A431 cells to IC50 for EGFR T790M/L858R double mutant expressing human NCI-H1975 cells
NCI-H1975 [6] = experiment: Antitumor activity against EGFR T790M/L858R double mutant expressing human NCI-H1975 cells xenografted in BALB/c athymic nude mouse assessed as tumor growth inhibition at 10 mg/kg, po bid for 21 days; format: functional, organism-based
Method in brief: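 5×10^6 NCI-H1975 cells injected subcutaneously into the right flank of athymic mice. At tumour volume 100-300 mm³, mice were randomised (n = 6 per group) to vehicle or drug. Drug given orally twice daily. Tumour size and body weight were measured on set days, with volume = length×width²/2. Results are group means with SEM.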

[7] = tested on: Epidermal growth factor receptor (Homo sapiens), P00533 [L858R,T790M]; experiment: Inhibition of EGF-induced EGFR T790M/L858R double mutant phosphorylation in human NCI-H1975 cells preincubated for 2 hrs followed by EGF induction and measured after 10 mins by Western blot analysis; format: cell-based
Chain of Epidermal growth factor receptor (Homo sapiens), P00533 [L858R,T790M] (P00533 whole entry T790M/L858R, looked up): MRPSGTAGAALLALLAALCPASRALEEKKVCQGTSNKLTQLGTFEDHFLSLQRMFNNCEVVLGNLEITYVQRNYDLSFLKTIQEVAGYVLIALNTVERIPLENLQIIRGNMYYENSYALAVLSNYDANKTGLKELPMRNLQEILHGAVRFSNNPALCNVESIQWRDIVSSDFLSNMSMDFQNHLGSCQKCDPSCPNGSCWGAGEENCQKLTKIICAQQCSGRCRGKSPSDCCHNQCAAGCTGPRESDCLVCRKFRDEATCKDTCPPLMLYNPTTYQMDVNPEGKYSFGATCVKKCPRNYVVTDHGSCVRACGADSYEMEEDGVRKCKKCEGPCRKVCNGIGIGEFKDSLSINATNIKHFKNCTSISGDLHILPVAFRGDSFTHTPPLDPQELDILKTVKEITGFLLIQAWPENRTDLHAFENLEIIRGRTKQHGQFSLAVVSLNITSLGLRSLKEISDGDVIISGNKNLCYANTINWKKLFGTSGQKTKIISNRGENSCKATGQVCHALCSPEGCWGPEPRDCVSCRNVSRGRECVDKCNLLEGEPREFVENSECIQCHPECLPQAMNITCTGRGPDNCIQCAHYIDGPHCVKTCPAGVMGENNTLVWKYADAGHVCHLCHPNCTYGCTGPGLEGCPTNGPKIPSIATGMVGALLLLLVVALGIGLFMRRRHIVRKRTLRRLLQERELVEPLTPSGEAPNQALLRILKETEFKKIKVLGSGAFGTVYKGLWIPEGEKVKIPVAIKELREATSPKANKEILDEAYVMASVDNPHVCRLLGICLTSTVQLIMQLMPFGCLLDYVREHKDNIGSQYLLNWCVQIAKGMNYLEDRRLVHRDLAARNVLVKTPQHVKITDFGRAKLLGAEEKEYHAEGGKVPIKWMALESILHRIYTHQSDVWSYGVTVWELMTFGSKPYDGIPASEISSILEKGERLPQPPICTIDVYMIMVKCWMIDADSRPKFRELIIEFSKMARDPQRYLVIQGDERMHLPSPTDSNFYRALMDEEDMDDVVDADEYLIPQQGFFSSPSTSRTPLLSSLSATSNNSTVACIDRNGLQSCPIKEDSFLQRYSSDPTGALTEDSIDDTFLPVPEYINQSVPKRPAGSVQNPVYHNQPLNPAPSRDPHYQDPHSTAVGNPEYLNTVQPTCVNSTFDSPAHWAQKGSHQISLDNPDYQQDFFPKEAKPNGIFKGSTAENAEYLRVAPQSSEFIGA
Method in brief: (§2)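 Cells were treated with or without compound for 2 h, then stimulated with 50 ng/ml EGF for 10 min. They were lysed in SDS lysis buffer for Western blot. Blots were probed for p-EGFR, EGFR, p-ERK, ERK, p-AKT and AKT, with tubulin as reference.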

[8] = tested on: Epidermal growth factor receptor (Homo sapiens), P00533 [L858R,T790M]; experiment: Inhibition of EGF-induced EGFR T790M/L858R double mutant in human NCI-H1975 cells assessed as decrease in AKT phosphorylation preincubated for 2 hrs followed by EGF induction and measured after 10 mins by Western blot analysis; format: cell-based; method in brief: as §2
[9] = tested on: Epidermal growth factor receptor (Homo sapiens), P00533 [L858R,T790M]; experiment: Inhibition of EGF-induced EGFR T790M/L858R double mutant in human NCI-H1975 cells assessed as decrease in ERK phosphorylation preincubated for 2 hrs followed by EGF induction and measured after 10 mins by Western blot analysis; format: cell-based; method in brief: as §2
[10] = biological target: T1, Epidermal growth factor receptor; experiment: Inhibition of EGF-induced wild type EGFR phosphorylation in human A431 cells at 0.1 to 1000 nM preincubated for 2 hrs followed by EGF induction and measured after 10 mins by Western blot analysis; format: cell-based; settings: 1 µM; method in brief: as §2
NCI-H1975 [11] = experiment: Antitumor activity against EGFR T790M/L858R double mutant expressing human NCI-H1975 cells xenografted in po dosed BALB/c athymic nude mouse assessed as tumor growth inhibition administered as bid for 21 days; format: functional, organism-based
Mus musculus [12] = experiment: Toxicity in BALB/c athymic nude mouse xenografted with EGFR T790M/L858R double mutant expressing human NCI-H1975 cells assessed as body weight loss at 10 to 20 mg/kg, po bid for 21 days; format: organism-based; settings: in vivo, 504 h
Mus musculus [13] = experiment: In vivo inhibition of EGFR T790M/L858R double mutant phosphorylation in tumor of BALB/c athymic nude mouse xenografted with human NCI-H1975 cells at 10 mg/kg, po bid for 21 days; format: functional, organism-based
Method in brief: (§3)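 Western blot of NCI-H1975 xenograft tumors from mice given 10 mg/kg orally twice daily. Phospho-EGFR and phospho-Akt were quantified against the vehicle control group. Significance was set at p < 0.05.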

Mus musculus [14] = experiment: In vivo inhibition of EGFR T790M/L858R double mutant phosphorylation in tumor of BALB/c athymic nude mouse xenografted with human NCI-H1975 cells assessed as decrease in Akt phosphorylation at 10 mg/kg, po bid for 21 days; format: functional, organism-based; method in brief: as §3
Mus musculus [15] = experiment: In vivo inhibition of wild type EGFR phosphorylation in tumor of BALB/c athymic nude mouse xenografted with human A431 cells at 10 mg/kg, po bid for 21 days; settings: 504 h
Mus musculus [16] = experiment: Toxicity in BALB/c athymic nude mouse xenografted with wild type EGFR expressing human A431 cells assessed as body weight loss at 10 to 20 mg/kg, po bid for 21 days; settings: in vivo, 504 h
Mus musculus [17] = experiment: In vivo inhibition of wild type EGFR phosphorylation in tumor of BALB/c athymic nude mouse xenografted with human A431 cells assessed as decrease in Akt phosphorylation at 10 mg/kg, po bid for 21 days; settings: 504 h
A431 (Homo sapiens) = experiment: Antitumor activity against wild type EGFR expressing human A431 cells xenografted in BALB/c athymic nude mouse assessed as tumor growth inhibition at 20 mg/kg, po bid for 21 days relative to vehicle-treated control; settings: in vivo, 504 h

Compound `C=CC(=O)Nc1cc(Nc2nccc(Nc3ccccc3-c3ccn(C)n3)n2)c(OC)cc1OCCN(C)C` has an IC50 [1] of 0.317 µM, an IC50 [2] of 0.0164 µM and a Ratio IC50 (Homo sapiens [3]) of 19. It also gave an IC50 (A-431) of 1.58 µM, an IC50 (NCI-H1975 [4]) of 0.085 µM and a Ratio IC50 (Homo sapiens [5]) of 18.

For `C=CC(=O)Nc1cc(Nc2nccc(-c3cn(C)c4ccccc34)n2)c(OC)cc1N(C)CCN(C)C` [OSIMERTINIB], the IC50 (A-431) was […], the IC50 (NCI-H1975 [4]) was […] and the TGI (NCI-H1975 [6]) was “Active”.

Compound `C=CC(=O)Nc1cc(Nc2nccc(Nc3ccccc3-c3ccn(C)n3)n2)c(OC)cc1N1CCN(C)CC1` has an IC50 [1] greater than 1 µM and an IC50 [2] greater than 1 µM.

Work on `C=CC(=O)Nc1cc(Nc2nccc(Nc3ccccc3-n3nccn3)n2)c(OC)cc1N(C)CCN(C)C` yielded an IC50 [1] of 0.281 µM, an IC50 [2] of 0.0331 µM and a Ratio IC50 (Homo sapiens [3]) of 8.

With `C=CC(=O)Nc1cc(Nc2nccc(Nc3ccccc3-n3nccn3)n2)c(OC)cc1N1CCN(C)CC1` the IC50 [1] was greater than 1 µM and the IC50 [2] was 0.175 µM.

`C=CC(=O)Nc1cc(Nc2nccc(Nc3ccccc3-n3nccn3)n2)c(OC)cc1N1CCOCC1` showed an IC50 [1] greater than 1 µM and an IC50 [2] of 0.838 µM.

`C=CC(=O)Nc1cc(Nc2nccc(Nc3ccccc3-c3ccn(C)n3)n2)c(OC)cc1N1CCC(N(C)C)CC1` was tested, and the IC50 [1] was greater than 1 µM and the IC50 [2] was 0.0385 µM.

Work on `C=CC(=O)Nc1cc(Nc2nccc(Nc3ccccc3-c3ccn(C)n3)n2)c(OC)cc1N1CCOCC1` yielded an IC50 [1] greater than 1 µM and an IC50 [2] greater than 1 µM.

For `C=CC(=O)Nc1cc(Nc2nccc(Nc3ccccc3-n3nccn3)n2)c(OC)cc1N1CCC(N(C)C)CC1`, the IC50 [1] was greater than 1 µM, the IC50 [2] was 0.202 µM and the IC50 (A-431) was 2.76 µM. For the same compound, the IC50 (NCI-H1975 [4]) was 0.07 µM and the Ratio IC50 (Homo sapiens [5]) was 39.

`C=CC(=O)Nc1cc(Nc2nccc(Nc3ccccc3-n3cccn3)n2)c(OC)cc1N1CCOCC1` showed an IC50 [1] greater than 1 µM and an IC50 [2] greater than 1 µM.

`C=CC(=O)Nc1cc(Nc2nccc(Nc3ccccc3-n3cccn3)n2)c(OC)cc1N1CCN(C)CC1` gave an IC50 [1] greater than 1 µM and an IC50 [2] of 0.143 µM.

For `C=CC(=O)Nc1cc(Nc2nccc(Nc3ccccc3-c3ncn(C)n3)n2)c(OC)cc1N(C)CCN(C)C`, the IC50 [1] was 0.66 µM, the IC50 [2] was 0.0077 µM and the Ratio IC50 (Homo sapiens [3]) was 86. For the same compound, the IC50 (A-431) was 1.5 µM, the IC50 (NCI-H1975 [4]) was 0.074 µM and the Ratio IC50 (Homo sapiens [5]) was 20.

`C=CC(=O)Nc1cc(Nc2nccc(Nc3ccccc3-c3ccn(C)n3)n2)c(OC)cc1N(C)CCN(C)C` showed an IC50 [1] of 0.35 µM, an IC50 [2] of 0.0041 µM and a Ratio IC50 (Homo sapiens [3]) of 85. The IC50 (A-431) was 7.37 µM, the IC50 (NCI-H1975 [4]) was 0.059 µM and the inhibition [7] was “Dose-dependent effect”. For the same compound, the inhibition [8] was “Dose-dependent effect”, the inhibition [9] was “Dose-dependent effect” and the “inhibition (INH)” value [10] was “Not Active”. For the same compound, the TGI (NCI-H1975 [11]) was “Dose-dependent effect”, the Activity (Mus musculus [12]) was “Non-Toxic” and the inhibition (Mus musculus [13]) was “Active”. The inhibition (Mus musculus [14]) was “Active”, the Ratio IC50 (Homo sapiens [5]) was 124 and the “inhibition (INH)” value (Mus musculus [15]) was “Not Active”. For the same compound, the Activity (Mus musculus [16]) was “Non-Toxic”, the “inhibition (INH)” value (Mus musculus [17]) was “Not Active” and the TGI (A431 (Homo sapiens)) was less than 20%.

In the case of `C=CC(=O)Nc1cc(Nc2nccc(Nc3ccccc3-n3cccn3)n2)c(OC)cc1N(C)CCN(C)C`, the IC50 [1] is reported as 0.648 µM, the IC50 [2] is reported as 0.0041 µM and the Ratio IC50 (Homo sapiens [3]) is reported as 158. It also gave an IC50 (A-431) of 10.1 µM, an IC50 (NCI-H1975 [4]) of 0.068 µM and a Ratio IC50 (Homo sapiens [5]) of 148.
